PGC1a acetyl inh – lowers PGC1a acetylation signal in U2OS cells; inhibition, % at 15.6 µM; actives 0.17% (n = 350,000); AlphaScreen anti-acetyl-lysine; with virally co-expressed GCN5 acetyltransferase;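 active = every replicate shows inhibition of at least 40%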
CAL PDZ FP-1 – CAL PDZ (human) peptide binding inhibition; inhibition, % at 24.9 µM; actives 0.92% (n = 300,000); AID 602252; purified CAL PDZ, TMR-peptide fluorescence polarization, 1 h; Q9HD26;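 active = mean inhibition of at least 30% with at least half of replicates also reaching 30%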
CAL PDZ FP-2 – blocks peptide binding to human CAL PDZ domain. purified CAL PDZ, TMR-peptide fluorescence polarization, 1 h. actives 0.02% (n = 330,000). Q9HD26. AID 504414. inhibition, % at 20 µM;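 active = highest replicate inhibition of at least 40%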
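Test system: tagged CAL PDZ domain / Buffer or medium: sodium phosphate/NaCl buffer pH 7.4 with TCEP, IgG, Thesit / Reagent: TMR-labelled reporter peptide T*-PRC34 bound in PDZ groove / Compound dosing: single point, 20 µM / Schedule: 1 h incubation at room temperature before polarization reading / Technique: fluorescence polarization (mP) / Benchmarks: unlabelled peptide, DMSO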
miR122 inh – miR-122 inhibition in Huh7 cells; Huh7 miR-122 Renilla luciferase sensor, 48 h; neutral wells = 0, positive control = 100; activation (reporter increase), % at 12.5 µM; actives 0.3% (n = 340,000); AID 602342;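 active = mean replicate activation score at least 90 and every replicate individually at or above 90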;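 also: higher luciferase means less miR-122 activity so hits act as miR-122 inhibitors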
F508del corr – correctors of CFTR F508del function in bronchial epithelial cells | CFBE cells, YFP halide quenching; stimulated with forskolin plus potentiator P3; % fluorescence drop versus neutral controls | activity (quench increase), % at 7.58 µM | actives 0.36% (n = 350,000) | AID 720511;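 active = mean added fluorescence quench of at least 8% versus neutral control, with both replicates also reaching 8%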;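 also: cells transiently co-express mutant CFTR-F508del with the halide-sensitive YFP; corrector assay measuring rescue of mutant channel to the surface after 24 h compound exposure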
ARNT-TACC3 inh – disrupts binding between human ARNT and TACC3. AlphaScreen His-ARNT PAS-B/GST-TACC3 binding, luminescence; TACC3 fragment carries E629A point mutation. inhibition, % at 9.99 µM. actives 0.66% (n = 390,000);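 active = mean inhibition of replicates at least 50% and at least half of replicates each reaching 50%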
Numbers stand for hits; 0 = inactive; - = not tested or not shown; [ ] = remark or other dose. A selection: hits, their analogues and other compounds. The true share with any hit is near 1.7%.

SMILES	PGC1a acetyl inh	CAL PDZ FP-1	CAL PDZ FP-2	miR122 inh	F508del corr	ARNT-TACC3 inh
Cc1cccc(N2C(=O)C(Cl)=C(N3CCOCC3)C2=O)c1	81.3	0	0	0	0	0
CC1CC(C)CN(C(=O)/C=C/c2ccc(S(=O)(=O)N3CCOCC3)cc2)C1 (stereo unspecified)	0	-	0	0	8.4	0
CCCNC(=O)c1ccccc1NS(=O)(=O)c1ccc2c(c1)OCCO2	-	69	0	0	-	0
CCOc1cc(C)c(S(=O)(=O)Nc2ccc(Cl)cn2)cc1C	0	0	0	124	-	0
CO[C@@H]1CN(C)C(=O)c2cc(NS(C)(=O)=O)ccc2OC[C@H](C)N(Cc2nccs2)C[C@@H]1C	0	-	-	0	0	0
COc1cccc(N=C(N)N=C(N)N)c1	0	0	0	0	0	0
COc1ccc2[nH]c(=O)c(CN(C(=O)c3cccnc3)c3ccc(C)cc3C)cc2c1	0	34	0	0	0	0
COc1ccccc1N(C(C)=O)c1nc(C)cc(C)c1C#N	0	31	0	0	-	0
O=C(NNC(=O)c1ccc(Cl)c(Cl)c1)c1cccnc1	-	0	92	0	0	0
O=C(c1ccc(S(=O)(=O)NCC2CCCO2)cc1)N1CCN(c2cccc(Cl)c2)CC1 (stereo unspecified)	-	-	0	-	16	0
COc1ccc(S(=O)(=O)Nc2cc3c4c(c2)CCC(=O)N4CCC3)cc1	-	-	0	0	0	0
COCCSc1nnc(NC(=O)Cc2ccc(OC)cc2)s1	-	49	0	0	0	0
COc1ccc(CC(=O)Nc2ccc(-c3csc(C)n3)cc2)cc1	-	0	0	-	-	0
CCCN(CC(=O)Nc1ccccc1C)C(=O)COc1c(Cl)cccc1Cl	0	0	0	-	0	0
CCN(CC)S(=O)(=O)c1ccc(C(=O)Nc2nnc(COC)o2)cc1	-	0	0	-	0	0
COc1ccc(-c2ccc3c(c2)[C@@H]2[C@@H](CCN2C(=O)C2CCCCC2)[C@H](CO)N3C)cc1	0	-	-	0	0	0
CO[C@@H]1CN(C)C(=O)c2cc(NC(C)=O)ccc2OC[C@@H](C)N(Cc2ccccc2F)C[C@H]1C	0	-	-	0	0	0
CCOc1ccc(C(=O)NCC(=O)N2CCN(Cc3ccccc3)CC2)cc1	0	-	0	0	10.0	0
CN1C(=O)c2cc(NC(=O)Cc3cccs3)ccc2OC[C@@H]2O[C@H](CC(=O)NCC3CCCCC3)CC[C@H]21	0	-	-	0	0	0
CCOc1ccc(OCc2ccc(C(=O)NN=Cc3ccc[nH]3)cc2)cc1	47	0	0	0	0	0
COc1ccc(C(=O)NCC(c2ccco2)N2CCc3ccccc32)cc1 (stereo unspecified)	-	0	0	-	12	0
CC(=O)OC[C@]12CC[C@H]3[C@@](C)(CC[C@H]4C(C)(C)CCC[C@]34C)[C@@H]1CC(C1=CC(=O)OC1O)O2 (stereo partly specified)	87	-	-	0	0	-
CCC(=O)N1C[C@H](C)[C@H](OC)CN(C)C(=O)c2ccc(NC(=O)Nc3ccc(Cl)cc3)cc2OC[C@@H]1C	0	-	-	-	0	-
CCCCCCCC/C=C\CCCCCCCC(=O)O	0	0	0	0	0	0
Cc1c(C(=O)NNC(=O)c2csc(N3CCOCC3)n2)cccc1[N+](=O)[O-]	0	0	0	-	0	-
SMILES	PGC1a acetyl inh	CAL PDZ FP-1	CAL PDZ FP-2	miR122 inh	F508del corr	ARNT-TACC3 inh
CN1C(=O)c2cc(NC(=O)Cc3cccs3)ccc2OC[C@@H]2O[C@H](CC(=O)NCC3CCCCC3)CC[C@@H]21	0	-	-	154[16.7 µM]	0	0
COc1ccc(-c2csc(NC(=S)NC(=O)/C=C/c3ccc(C(C)C)cc3)n2)cc1OC	-	0	0	0	0	0
Cc1ccccc1NC(=O)Nc1ccc2c(c1)C(=O)N(C)[C@H]1CC[C@@H](CC(=O)NCC3CC3)O[C@H]1CO2	0	-	-	218[16.7 µM]	0	0
CC(C)CC#Cc1ccc([C@H]2[C@@H](CO)N3C(=O)CN(C(=O)Nc4cc(F)ccc4F)C[C@@H]23)cc1	0	-	-	-	0	-
O=C(C[C@@H]1CC[C@H]2[C@@H](COC[C@@H](O)CN2C(=O)Nc2cccc(Cl)c2)O1)NCC1CCCCC1	0	-	-	0	0	0
CO[C@H]1CN(C)C(=O)c2cc(NS(C)(=O)=O)ccc2OC[C@@H](C)N(CC2CC2)C[C@@H]1C	0	-	-	-	0	0
